Data published in ChEMBL document CHEMBL3414530, “Synthesis, molecular modeling, and biological evaluation of novel RAD51 inhibitors” (Eur J Med Chem, 2015).
The source made the active and inactive calls. No cut-off for these calls is given here.

Legend:
[1] = biological target: T1, DNA repair protein RAD51 homolog 1 (Homo sapiens) (UniProt Q06609); test: Inhibition of RAD51 in human HeLa cells expressing DR-GFP assessed as reduction of homologous recombination frequency after 24 hrs by I-SceI inducible gene conversion assay; assay type: cell-based
T1 sequence (whole entry): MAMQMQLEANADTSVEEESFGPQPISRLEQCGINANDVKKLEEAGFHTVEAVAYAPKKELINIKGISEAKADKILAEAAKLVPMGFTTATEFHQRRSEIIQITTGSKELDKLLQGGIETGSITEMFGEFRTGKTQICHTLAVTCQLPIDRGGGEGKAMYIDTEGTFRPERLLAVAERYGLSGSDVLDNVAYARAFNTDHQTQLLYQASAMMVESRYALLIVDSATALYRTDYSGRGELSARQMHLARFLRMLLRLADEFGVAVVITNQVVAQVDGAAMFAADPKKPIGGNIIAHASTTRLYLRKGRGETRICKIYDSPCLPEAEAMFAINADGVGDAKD
Method in brief: (§1)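 HeLa cells stably carrying DR-GFP (puromycin 2 µg/mL selection) were transiently transfected with I-SceI vector pCBASce for 24 h to induce DSBs. They were then treated with DMSO or compound at 10 or 20 µM for another 24 h. GFP-positive percentage was measured by flow cytometry as means±SD from three independent experiments.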

[2] = system: MDA-MB-231; test: Cytotoxicity against human MDA-MB-231 cells assessed as growth inhibition after 4 days by XTT assay; assay type: functional, cell-based; conditions: MDA-MB-231, 96 h
Method in brief: (§2)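 Cells kept in low-glucose DMEM with 10% FBS and 1% penicillin-streptomycin, seeded in 96-well plates the day before treatment. Compound exposure lasted four days, and the XTT cell proliferation kit was read on day 6 after drug addition. Dose-response cytotoxicity was measured in triplicate sets.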

[3] = system: T98G; test: Cytotoxicity against human T98G cells assessed as growth inhibition after 4 days by XTT assay; assay type: functional, cell-based; conditions: 96 h; method in brief: as §2
[4] = system: K562; test: Cytotoxicity against human K562 cells assessed as growth inhibition after 4 days by XTT assay; assay type: functional, cell-based; conditions: K562, 96 h
[5] = system: HeLa; test: Cytotoxicity against human HeLa cells assessed as growth inhibition after 4 days by XTT assay; assay type: functional, cell-based; conditions: 96 h
[6] = biological target: T1, DNA repair protein RAD51 homolog 1 (Homo sapiens); test: Inhibition of RAD51 (unknown origin) multimerization at 1:10 M ratio of protein to compound after 15 mins by gel filtration method
Method in brief: (§3)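 Purified RAD51 (3.2 µg) preincubated with compound at 1:10 protein:compound molar ratio, 15 min at 37°C. Then 15 min in 50 mM triethanolamine-HCl pH 7.5, 0.5 mM Mg(OAc)2, 1 mM DTT, 2 mM ATP, 100 µg/ml BSA. Run on Superdex 200 PC 3.2/30 gel filtration in the same buffer. 50 µl fractions dot-blotted onto PVDF and probed with anti-RAD51 mAb 14B4.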

[7] = Selectivity ratio of IC50 for human MCF10A cells to IC50 for human T98G cells; assay type: ADME, cell-based, MCF-10A; conditions: MCF10A cells versus T98G cells
[8] = system: U2OS; test: Cytotoxicity against human U2OS cells assessed as growth inhibition after 4 days by XTT assay; assay type: functional, cell-based; conditions: 96 h; method in brief: as §2
[9] = system: T47D; test: Cytotoxicity against human T47D cells assessed as growth inhibition after 4 days by XTT assay; assay type: functional, cell-based; conditions: 96 h
[10] = Cytotoxicity against human MCF10A cells assessed as growth inhibition after 4 days by XTT assay; assay type: cell-based; conditions: MCF-10A, 96 h
[11] = system: MDA-MB-361; test: Cytotoxicity against human MDA-MB-361 cells assessed as growth inhibition after 4 days by XTT assay; assay type: functional, cell-based; conditions: MDA-MB-361, 96 h; method in brief: as §2
[12] = system: MDA-MB-435; test: Cytotoxicity against human MDA-MB-435 cells assessed as growth inhibition after 4 days by XTT assay; assay type: functional, cell-based; conditions: MDA-MB-435, 96 h; method in brief: as §2
[13] = Cytotoxicity against human Hs578T cells assessed as growth inhibition after 4 days by XTT assay; assay type: functional, cell-based; conditions: Hs-578T, 96 h; method in brief: as §2
[14] = system: MCF7; test: Cytotoxicity against human MCF7 cells assessed as growth inhibition after 4 days by XTT assay; assay type: functional, cell-based; conditions: MCF7, 96 h; method in brief: as §2
[15] = Selectivity ratio of IC50 for human MCF10A cells to IC50 for human T47D cells; assay type: ADME, cell-based, MCF-10A; conditions: MCF10A cells versus T47D cells
[16] = system: MDA-MB-468; test: Cytotoxicity against human MDA-MB-468 cells assessed as growth inhibition after 4 days by XTT assay; assay type: functional, cell-based; conditions: MDA-MB-468, 96 h; method in brief: as §2
[17] = biological target: T1, DNA repair protein RAD51 homolog 1 (Homo sapiens); test: Inhibition of RAD51 in human HeLa cells expressing DR-GFP assessed as reduction of homologous recombination frequency at 10 to 20 uM after 24 hrs by I-SceI inducible gene conversion assay; assay type: cell-based; method in brief: as §1
[18] = biological target: T1, DNA repair protein RAD51 homolog 1 (Homo sapiens); test: Inhibition of RAD51 (unknown origin) multimerization by gel filtration method; method in brief: as §3

With O=S(=O)(Cc1ccccc1)N1Cc2ccccc2[C@@H]1c1c[nH]c2ccccc12 the inhibition [1] was “Dose-dependent effect”, the IC50 [2] was 3.5 µM and the IC50 [3] was 9.5 µM. The IC50 [4] was 3.6 µM, the IC50 [5] was 3.6 µM and the inhibition [6] was “Active”. For the same compound, the selectivity ratio [7] was greater than 3.2, the IC50 [8] was 4.7 µM and the IC50 [9] was 6.3 µM. It also gave an IC50 [10] greater than 30 µM, an IC50 [11] of 4.5 µM and an IC50 [12] of 4 µM. For the same compound, the IC50 [13] was 4.9 µM, the IC50 [14] was 3.1 µM and the selectivity ratio [15] was greater than 4.8.

Work on O=S(=O)(Cc1ccccc1F)N1CCc2ccccc2[C@H]1c1c[nH]c2ccccc12 yielded an IC50 [16] of 19.2 µM.

Compound O=S(=O)(Cc1ccccc1)N1C=Cc2ccccc2C1c1c[nH]c2ncccc12 (racemic) has an IC50 [16] of 6.2 µM.

In the case of O=S(=O)(Cc1ccccc1F)N1CCc2ccccc2[C@@H]1c1c[nH]c2ccccc12, the IC50 [16] is reported as 12.7 µM.

With O=S(=O)(Cc1ccccc1C(F)(F)F)N1CCc2ccccc2[C@@H]1c1c[nH]c2ccccc12 the IC50 [16] was 14.8 µM.

In the case of O=S(=O)(Cc1ccccc1)N1CCc2ccccc2[C@@H]1c1n[nH]c2ccccc12, the IC50 [16] is reported as 9.5 µM.

With O=S(=O)(Cc1ccccc1)N1C=Cc2ccccc2C1c1c[nH]c2ccccc12 (racemic) the inhibition [17] was “Active”, the inhibition [18] was “Active” and the IC50 [16] was 14.8 µM.

Work on Nc1ncc([C@@H]2c3ccccc3CCN2S(=O)(=O)Cc2ccccc2)s1 yielded an IC50 [16] greater than 25 µM.

COc1nccc2c(C3c4ccccc4C=CN3S(=O)(=O)Cc3ccccc3)c[nH]c12 (racemic) showed an IC50 [16] of 6.3 µM.

O=S(=O)(Cc1ccccc1)N1CCc2ccccc2[C@H]1c1n[nH]c2ccccc12 gave an IC50 [16] of 14.3 µM.

O=S(=O)(Cc1cccc(F)c1)N1CCc2ccccc2[C@H]1c1c[nH]c2ccccc12 showed an IC50 [16] of 17.2 µM.

In the case of O=S(=O)(Cc1ccc(F)cc1)N1CCc2ccccc2[C@H]1c1c[nH]c2ccccc12, the IC50 [16] is reported as 25.7 µM.

Compound O=S(=O)(Cc1cccc(F)c1)N1CCc2ccccc2[C@@H]1c1c[nH]c2ccccc12 has an IC50 [16] of 14.2 µM.

With O=S(=O)(Cc1ccc(F)cc1)N1CCc2ccccc2[C@@H]1c1c[nH]c2ccccc12 the IC50 [16] was 11.2 µM.

Compound O=S(=O)(Cc1ccc(C(F)(F)F)cc1)N1CCc2ccccc2[C@@H]1c1c[nH]c2ccccc12 has an IC50 [16] of 13.6 µM.

O=S(=O)(Cc1cccc(C(F)(F)F)c1)N1CCc2ccccc2[C@@H]1c1c[nH]c2ccccc12 gave an IC50 [16] of 11.1 µM.

For O=S(=O)(Cc1ccc(C(F)(F)F)cc1)N1CCc2ccccc2[C@H]1c1c[nH]c2ccccc12, the IC50 [16] was 20.7 µM.

O=S(=O)(Cc1ccccc1)N1Cc2ccccc2[C@H]1c1c[nH]c2ccccc12 gave an IC50 [16] greater than 12 µM.

For O=S(=O)(Cc1ccccc1)N1CC=Cc2ccccc2[C@@H]1c1c[nH]c2ccccc12, the IC50 [16] was 14.7 µM.

Work on O=S(=O)(Cc1ccccc1)N1CCc2ccccc2[C@@H]1c1c[nH]c2ccccc12 yielded an IC50 [16] of 11.7 µM.

O=S(=O)(Cc1ccccc1)N1CCc2ccccc2[C@H]1c1c[nH]c2ccccc12 gave an IC50 [16] of 13.2 µM.

Work on COc1cc2c(C3c4ccccc4C=CN3S(=O)(=O)Cc3ccccc3)c[nH]c2cn1 (racemic) yielded an IC50 [16] of 12.7 µM.

Work on O=S(=O)(Cc1cccc(C(F)(F)F)c1)N1CCc2ccccc2[C@H]1c1c[nH]c2ccccc12 yielded an IC50 [16] of 22.2 µM.

O=S(=O)(Cc1ccccc1)N1CC=Cc2ccccc2[C@H]1c1c[nH]c2ccccc12 gave an IC50 [16] greater than 50 µM.

For O=S(=O)(Cc1ccccc1C(F)(F)F)N1CCc2ccccc2[C@H]1c1c[nH]c2ccccc12, the IC50 [16] was 16.7 µM.
